# Experimental data from ChEMBL document CHEMBL4219118, “Cathepsin B inhibitors: Further exploration of the nitroxoline core” (Bioorg Med Chem Lett, 2018).
# Activity calls are given as the source filed them. No cut-off for these calls is given here.
# Legend:
# Cathepsin B [1] = molecular target: T1, Cathepsin B (Homo sapiens, UniProt P07858); test: Mixed inhibition of recombinant human cathepsin B endopeptidase activity assessed as inhibitory constant for enzyme-substrate-inhibitor complex using Z-Arg-Arg-AMC as substrate in presence of pH 6 phosphate buffer by fluorescence assay
# Cathepsin B [2] = molecular target: T1, Cathepsin B; test: Non-competitive inhibition of recombinant human cathepsin B exopeptidase activity assessed as inhibitory constant for enzyme-inhibitor complex using Abz-Gly-Ile-Val-Arg-Ala-Lys(Dnp)-OH as substrate in presence of pH 5 acetate buffer by fluorescence assay
# Cathepsin B [3] = molecular target: T1, Cathepsin B; test: Non-competitive inhibition of recombinant human cathepsin B exopeptidase activity assessed as inhibitory constant for enzyme-substrate-inhibitor complex using Abz-Gly-Ile-Val-Arg-Ala-Lys(Dnp)-OH as substrate in presence of pH 5 acetate buffer by fluorescence assay
# Cathepsin B [4] = molecular target: T1, Cathepsin B; test: Mixed inhibition of recombinant human cathepsin B endopeptidase activity assessed as inhibitory constant for enzyme-inhibitor complex using Z-Arg-Arg-AMC as substrate in presence of pH 6 phosphate buffer by fluorescence assay
# Cathepsin B [5] = molecular target: T1, Cathepsin B; test: (§1) Inhibition of cathepsin B in human MCF-10A neoT cells assessed as proteolysis of extracellular membrane by measuring decrease in intracellular degradation of DQ-collagen 4 at 50 uM incubated for 2 hrs followed by DQ-collagen addition measured for 2 hrs by propidium iodide staining based flow cytometry relative to control; assay type: cell-based
# Summary of the method: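 MCF-10A neoT cells (6 × 10⁴) treated with compound or DMSO. Intracellular DQ-collagen IV degradation measured by flow cytometry, with unlabeled cells as background. Reduction expressed versus DMSO. Mean of n = 3, run in duplicate.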
# Cathepsin B [6] = molecular target: T1, Cathepsin B; test: Uncompetitive inhibition of recombinant human cathepsin B exopeptidase activity assessed as inhibitory constant for enzyme-substrate-inhibitor complex using Abz-Gly-Ile-Val-Arg-Ala-Lys(Dnp)-OH as substrate in presence of pH 5 acetate buffer by fluorescence assay
# Cathepsin B [7] = molecular target: T1, Cathepsin B; test: Uncompetitive inhibition of recombinant human cathepsin B endopeptidase activity assessed as inhibitory constant for enzyme-substrate-inhibitor complex using Z-Arg-Arg-AMC as substrate in presence of pH 6 phosphate buffer by fluorescence assay
# Cathepsin B [8] = molecular target: T1, Cathepsin B; test: Inhibition of recombinant human cathepsin B endopeptidase activity assessed as inhibitory constant for enzyme-substrate-inhibitor complex using Z-Arg-Arg-AMC as substrate in presence of pH 6 phosphate buffer by fluorescence assay
# Cathepsin B [9] = molecular target: T1, Cathepsin B; test: Inhibition of recombinant human cathepsin B endopeptidase activity assessed as inhibitory constant for enzyme-inhibitor complex using Z-Arg-Arg-AMC as substrate in presence of pH 4.5 acetate buffer by fluorescence assay
# Summary of the method: (§2)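 Recombinant cathepsin B endopeptidase activity assayed with the small substrate Z-Arg-Arg-AMC at pH 4.5. Acidic conditions chosen to shift the enzyme toward the closed (exopeptidase) conformation. Ki reported.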
# Cathepsin B [10] = molecular target: T1, Cathepsin B; test: Non-competitive inhibition of recombinant human cathepsin B endopeptidase activity assessed as inhibitory constant for enzyme-substrate-inhibitor complex using Z-Arg-Arg-AMC as substrate in presence of pH 6 phosphate buffer by fluorescence assay
# Cathepsin B [11] = molecular target: T1, Cathepsin B; test: Mixed inhibition of recombinant human cathepsin B exopeptidase activity assessed as inhibitory constant for enzyme-substrate-inhibitor complex using Abz-Gly-Ile-Val-Arg-Ala-Lys(Dnp)-OH as substrate in presence of pH 5 acetate buffer by fluorescence assay
# Cathepsin B [12] = molecular target: T1, Cathepsin B; test: Mixed inhibition of recombinant human cathepsin B exopeptidase activity assessed as inhibitory constant for enzyme-inhibitor complex using Abz-Gly-Ile-Val-Arg-Ala-Lys(Dnp)-OH as substrate in presence of pH 5 acetate buffer by fluorescence assay
# Cathepsin B [13] = molecular target: T1, Cathepsin B; test: Non-competitive inhibition of recombinant human cathepsin B endopeptidase activity assessed as inhibitory constant for enzyme-inhibitor complex using Z-Arg-Arg-AMC as substrate in presence of pH 6 phosphate buffer by fluorescence assay
# Cathepsin B [14] = molecular target: T1, Cathepsin B; test: Competitive inhibition of recombinant human cathepsin B endopeptidase activity assessed as inhibitory constant for enzyme-inhibitor complex using Z-Arg-Arg-AMC as substrate in presence of pH 4.5 acetate buffer by fluorescence assay; summary of the method: as §2
# MCF-10A-neoT [15] = test: Cytotoxicity against human MCF10AneoT cells assessed as decrease in cell viability after 72 hrs by MTS assay; assay type: cell-based
# Pro-cathepsin H [16] = molecular target: T2, Pro-cathepsin H (Homo sapiens, UniProt P09668); test: Non-competitive inhibition of human liver cathepsin H assessed as inhibitory constant for enzyme-inhibitor complex using R-AMC as substrate in presence of pH 6 phosphate buffer by fluorescence assay
# T2 sequence (P09668 whole entry): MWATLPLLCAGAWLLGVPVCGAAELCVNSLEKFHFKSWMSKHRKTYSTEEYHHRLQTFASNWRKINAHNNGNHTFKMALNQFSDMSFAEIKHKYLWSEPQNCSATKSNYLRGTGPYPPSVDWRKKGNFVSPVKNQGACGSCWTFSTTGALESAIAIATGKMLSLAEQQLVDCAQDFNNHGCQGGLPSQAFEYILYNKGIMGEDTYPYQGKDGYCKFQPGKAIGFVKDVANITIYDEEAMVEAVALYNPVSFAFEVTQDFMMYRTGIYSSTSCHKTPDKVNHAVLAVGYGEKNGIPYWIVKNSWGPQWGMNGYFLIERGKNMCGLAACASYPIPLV
# Pro-cathepsin H [17] = molecular target: T2, Pro-cathepsin H; test: Non-competitive inhibition of human liver cathepsin H assessed as inhibitory constant for enzyme-substrate-inhibitor complex using R-AMC as substrate in presence of pH 6 phosphate buffer by fluorescence assay
# MCF-10A-neoT [18] = test: Antiinvasive activity against human MCF10AneoT cells at 5 uM incubated for 1 hr measured every 15 mins for 72 hrs by real time xCELLigence assay relative to control; assay type: functional
# Summary of the method: (§3)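 MCF-10A neoT cells (3 × 10⁴) seeded on Matrigel-coated (1 mg/mL) upper compartments of CIM-plates. Compound or DMSO (0.05%) added to growth medium in both upper and lower compartments. Invasion followed by impedance (cell index) for 72 h. Slopes (1/h) between 4 and 14 h converted to percentage invasion versus DMSO. Means of n = 2, each run in triplicate.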
# U-87 MG = test: Cytotoxicity against human U87MG cells assessed as decrease in cell viability after 72 hrs by MTS assay; assay type: cell-based; details: u-87mg atcc
# Procathepsin L = Procathepsin L (Homo sapiens, UniProt P07711); test: Competitive inhibition of recombinant human cathepsin L expressed in Escherichia coli assessed as inhibitory constant for enzyme-inhibitor complex using Z-FR-AMC as substrate in presence of pH 6 phosphate buffer by fluorescence assay
# Procathepsin L, sequence (P07711 whole entry): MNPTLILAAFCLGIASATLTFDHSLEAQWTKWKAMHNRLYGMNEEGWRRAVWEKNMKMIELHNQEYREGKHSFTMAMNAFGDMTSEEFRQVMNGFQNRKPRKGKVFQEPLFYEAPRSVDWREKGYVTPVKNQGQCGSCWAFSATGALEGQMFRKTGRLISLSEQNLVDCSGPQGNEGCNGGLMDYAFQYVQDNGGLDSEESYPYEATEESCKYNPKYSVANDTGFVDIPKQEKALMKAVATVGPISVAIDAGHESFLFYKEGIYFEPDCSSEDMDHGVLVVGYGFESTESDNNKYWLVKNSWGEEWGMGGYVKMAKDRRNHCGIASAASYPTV
# Cathepsin B [19] = molecular target: T1, Cathepsin B; test: Inhibition of cathepsin B in human MCF-10A neoT cells assessed as proteolysis of extracellular membrane by measuring decrease in extracellular degradation of DQ-collagen 4 at 5 uM incubated for 6 hrs measured for 2 hrs by fluorescence based spectrofluorimetric assay relative to control; assay type: cell-based
# Summary of the method: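 MCF-10A neoT cells (5 × 10⁴) incubated with DQ-collagen IV in the presence of compound or DMSO. Extracellular degradation product read by spectrofluorimetry. Mean of n = 3, six replicates per experiment.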
# Cathepsin B [20] = molecular target: T1, Cathepsin B; test: Inhibition of recombinant human cathepsin B exopeptidase activity assessed as residual activity at 50 uM using Abz-Gly-Ile-Val-Arg-Ala-Lys(Dnp)-OH as substrate in presence of pH 5 acetate buffer by fluorescence assay relative to control
# Cathepsin B [21] = molecular target: T1, Cathepsin B; test: Inhibition of recombinant human cathepsin B endopeptidase activity assessed as residual activity at 50 uM using Z-Arg-Arg-AMC as substrate in presence of pH 6 phosphate buffer by fluorescence assay relative to control
# Cathepsin B [22] = molecular target: T1, Cathepsin B; test: as §1, with “25” for “50”; assay type: cell-based
# Summary of the method: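 Intracellular DQ-collagen IV degradation in MCF-10A neoT cells (6 × 10⁴) treated with compound or DMSO, read by flow cytometry. Unlabeled cells served as background. Reduction in intracellular signal reported against DMSO as mean ± SEM, n = 3 experiments, each in duplicate.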
# MCF-10A-neoT [23] = test: Antiinvasive activity against human MCF10AneoT cells at 2.5 uM incubated for 1 hr measured every 15 mins for 72 hrs by real time xCELLigence assay relative to control; assay type: functional, cell-based; summary of the method: as §3
# Cathepsin B [24] = molecular target: T1, Cathepsin B; test: Inhibition of cathepsin B in human MCF-10A neoT cells assessed as proteolysis of extracellular membrane by measuring decrease in extracellular degradation of DQ-collagen 4 at 2.5 uM incubated for 6 hrs measured for 2 hrs by fluorescence based spectrofluorimetric assay; assay type: cell-based
# Summary of the method: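 MCF-10A neoT cells (5 × 10⁴) exposed to compound or DMSO vehicle control with DQ-collagen IV. Fluorescence of the extracellular cleavage product measured by spectrofluorimetry. Mean ± SEM of n = 3 experiments, each in six replicates.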
Compound,Ki (Cathepsin B [1]) [µM],Ki (Cathepsin B [2]) [µM],Ki (Cathepsin B [3]) [µM],Ki (Cathepsin B [4]) [µM],Ki (Cathepsin B [11]) [µM],Ki (Cathepsin B [12]) [µM],also measured
CN(CC#N)C(=O)c1ccc2c([N+](=O)[O-])ccc(O)c2n1,263,205,205,102,–,–,–
CC1CCN(C(=O)c2cc([N+](=O)[O-])c3cccnc3c2O)CC1,94,162,162,143,–,–,–
CCCNC(=O)[C@H]1O[C@@H]1C(=O)N[C@H](C(=O)N1CCC[C@H]1C(=O)OC)[C@@H](C)CC,–,–,–,–,–,–,inhibition (Cathepsin B [5]): Active
CC(=O)c1ccc(-c2cc(-c3ccc([N+](=O)[O-])c4cccnc34)c(-c3ccc(C(C)=O)cc3)o2)cc1,–,–,–,–,–,–,Ki (Cathepsin B [6]): 13 µM; Ki (Cathepsin B [7]): 39 µM; Ki (Cathepsin B [8]): Not Active; Ki (Cathepsin B [9]): Not Active
COCCCOc1cc(-c2ccc([N+](=O)[O-])c3cccnc23)ccc1OC,–,–,–,–,22,118,Ki (Cathepsin B [10]): 323 µM; Ki (Cathepsin B [13]): 323 µM
N#CCNC(=O)c1ccc2c([N+](=O)[O-])cc([N+](=O)[O-])c(O)c2n1,–,–,–,–,34,201,Ki (Cathepsin B [10]): 160 µM; Ki (Cathepsin B [14]; read-out: Ki): 29 µM; Ki (Cathepsin B [13]): 160 µM
COCCN(CC1CCN(Cc2nc3ccccc3s2)CC1)C(=O)c1cc([N+](=O)[O-])c2cccnc2c1O,41,181,181,200,–,–,–
N#CC1(NC(=O)c2ccc3c([N+](=O)[O-])ccc(O)c3n2)CC1,66,154,154,157,–,–,–
O=C(c1cc([N+](=O)[O-])c2cccnc2c1O)N1CCCCC1,171,364,364,311,–,–,–
CN(CC#N)C(=O)c1ccc2c([N+](=O)[O-])cc([N+](=O)[O-])c(O)c2n1,122,–,–,341,109,257,–
N#CCN(Cc1ccccc1)C(=O)c1ccc2c([N+](=O)[O-])ccc(O)c2n1,–,–,–,–,18,156,Ki (Cathepsin B [7]): 34 µM
N#CC1(NC(=O)c2cc([N+](=O)[O-])c3cccnc3c2O)CC1,–,185,185,–,–,–,Ki (Cathepsin B [14]): Not Active; Ki (Cathepsin B [7]): 124 µM; Activity (MCF-10A-neoT [15]): Non-Toxic; Ki (Pro-cathepsin H [16]): 329 µM; Ki (Pro-cathepsin H [17]): 329 µM; Activity (MCF-10A-neoT [18]): 70%; Activity (U-87 MG): Non-Toxic; Ki (Procathepsin L): 195 µM; inhibition (Cathepsin B [19]): Active; inhibition (Cathepsin B [5]): 15%
CCCNC(=O)[C@H]1O[C@@H]1C(=O)N[C@H](C(=O)N1CCC[C@H]1C(=O)O)[C@@H](C)CC,–,–,–,–,–,–,Activity (MCF-10A-neoT [18]): 40%; inhibition (Cathepsin B [5]): inactive
N#Cc1ccc2c([N+](=O)[O-])cc([N+](=O)[O-])c(O)c2n1,–,192,192,–,–,–,Ki (Cathepsin B [7]): 39 µM
O=[N+]([O-])c1ccc(O)c2ncccc12,–,–,–,–,–,–,Activity (Cathepsin B [20]): 24.7%; Activity (Cathepsin B [21]): 21.9%
N#CCNC(=O)c1ccc2c([N+](=O)[O-])ccc(O)c2n1,116,190,190,180,–,–,–
N#CCN(Cc1ccccc1)C(=O)c1ccc2c([N+](=O)[O-])cc([N+](=O)[O-])c(O)c2n1,–,–,–,–,35,154,Ki (Cathepsin B [14]; read-out: Ki): 163 µM; Ki (Cathepsin B [7]): 9 µM; Activity (MCF-10A-neoT [15]): Non-Toxic; Activity (U-87 MG): Non-Toxic; inhibition (Cathepsin B [19]): Active; inhibition (Cathepsin B [5]): inactive
Cc1ccc2c([N+](=O)[O-])ccc(O)c2n1,99,–,–,181,77,469,Ki (Cathepsin B [14]; read-out: Ki): 153 µM; inhibition (Cathepsin B [22]): 80%; Activity (MCF-10A-neoT [15]): Non-Toxic; Ki (Pro-cathepsin H [16]): 89 µM; Ki (Pro-cathepsin H [17]): 89 µM; Activity (U-87 MG): Non-Toxic; Ki (Procathepsin L): 122 µM; Activity (MCF-10A-neoT [23]): inactive; inhibition (Cathepsin B [24]): Active
CC(=O)c1ccc(-c2occc2-c2ccc([N+](=O)[O-])c3cccnc23)cc1,–,–,–,–,–,–,Ki (Cathepsin B [6]): 11 µM; Ki (Cathepsin B [7]): 46 µM; Ki (Cathepsin B [8]): Not Active; Ki (Cathepsin B [9]): Not Active
N#CCN(Cc1ccccc1)C(=O)c1cc([N+](=O)[O-])c2cccnc2c1O,64,–,–,182,32,185,Ki (Cathepsin B [14]; read-out: Ki): 132 µM; Activity (MCF-10A-neoT [15]): Non-Toxic; Activity (U-87 MG): Non-Toxic; inhibition (Cathepsin B [19]): 60%; inhibition (Cathepsin B [5]): < 10%
N#Cc1ccc2c([N+](=O)[O-])ccc(O)c2n1,68,214,214,142,–,–,Ki (Cathepsin B [14]; read-out: Ki): 123 µM
